# System: MCF7
# Assay: Cytotoxicity against human MCF7 cells by MTT assay
# Format: functional, cell-based
# Conditions: not given
# Outline: (§1)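 Cells grown in RPMI-1640 with 10% fetal calf serum plus penicillin and streptomycin, 37 °C, 5% CO₂. Compounds in DMSO, final ≤2% (v/v), tested in 96-well cultures with MTT staining. IC₅₀ = concentration cutting optical density 50% versus untreated cells; three replicate wells per point; mean of three independent determinations.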
row,SMILES,IC50 [µM]
1,CCn1c2cc(OCC(C)C)ccc2c2ccnc(C)c21,13.2
2,CCn1c2cc(OCCCc3ccccc3)ccc2c2ccnc(C)c21,> 100

# System: Mus musculus
# Assay: Neurotoxicity in ip dosed C57BL/6 mouse assessed as tremble, twitch, jumping and supination response
# Format: toxicity, organism-based
# Conditions: in vivo
# Outline: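 C57BL/6 mice (9–12 weeks, 18–22 g), fasted overnight with water, dosed i.p. with 1.0–500 mg/kg in 0.5% CMC-Na; 10 per group (5 male, 5 female). Watched continuously 2 h for tremor, twitch, jumping, supination and other behavior, then intermittently to 24 h and occasionally to 14 days; killed day 14, with heart, liver and kidneys inspected.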
row,SMILES,Activity
1,CCn1c2cc(OCc3c(F)c(F)c(F)c(F)c3F)ccc2c2cc[n+](Cc3ccccc3)c(C)c21.[Br-],Non-toxic
2,CCn1c2cc(OCC(C)C)ccc2c2ccnc(C)c21,Non-toxic
3,CCn1c2cc(OCCCc3ccccc3)ccc2c2ccnc(C)c21,Non-toxic

# System: not listed separately
# Assay: Antitumor activity against mouse Sarcoma 180 cells xenografted in mouse assessed as tumor inhibition at 40 mg/kg, ip qd for 7 days measured every 3 days for 21 days
# Format: functional
# Conditions: Sarcoma-180, ip, route intraperitoneal
row,SMILES,inhibition in vivo at 40 mg/kg [%]
1,CCn1c2cc(OCC(C)C)ccc2c2ccnc(C)c21,27.8
2,CCn1c2cc(OCCCc3ccccc3)ccc2c2ccnc(C)c21,26

# System: A-375
# Assay: Cytotoxicity against human A375 cells by MTT assay
# Format: functional, cell-based
# Conditions: not given
# Outline: as §1
row,SMILES,IC50 [µM]
1,CCn1c2cc(OCc3c(F)c(F)c(F)c(F)c3F)ccc2c2cc[n+](Cc3ccccc3)c(C)c21.[Br-],3.8
2,CCCCOc1ccc2c3cc[n+](Cc4ccccc4)c(C)c3n(CC(C)C)c2c1,2.1
3,CCCCCCCCOc1ccc2c3cc[n+](Cc4ccccc4)c(C)c3n(CCCc3ccccc3)c2c1,< 1.5
4,CCn1c2cc(OCCCc3ccccc3)ccc2c2ccnc(C)c21,19.7

# System: HT-29
# Assay: Cytotoxicity against human HT-29 cells by MTT assay
# Format: functional, cell-based
# Conditions: not given
# Outline: as §1
row,SMILES,IC50 [µM]
1,CCn1c2cc(OCc3c(F)c(F)c(F)c(F)c3F)ccc2c2cc[n+](Cc3ccccc3)c(C)c21.[Br-],1.6
2,CCCCOc1ccc2c3cc[n+](Cc4ccccc4)c(C)c3n(CC(C)C)c2c1,4
3,CCCCCCCCOc1ccc2c3cc[n+](Cc4ccccc4)c(C)c3n(CCCc3ccccc3)c2c1,3.4
4,CCn1c2cc(OCC(C)C)ccc2c2ccnc(C)c21,16.9
5,CCn1c2cc(OCCCc3ccccc3)ccc2c2ccnc(C)c21,11.8

# System: Lewis lung carcinoma cell line
# Assay: Antitumor activity against mouse LLC cells xenografted in mouse assessed as tumor inhibition at 40 mg/kg, ip qd for 7 days measured every 3 days for 21 days
# Format: functional
# Conditions: route intraperitoneal
row,SMILES,inhibition in vivo at 40 mg/kg [%]
1,CCn1c2cc(OCC(C)C)ccc2c2ccnc(C)c21,20.8
2,CCn1c2cc(OCCCc3ccccc3)ccc2c2ccnc(C)c21,21.7

# System: Bel-7402
# Assay: Cytotoxicity against human Bel7402 cells by MTT assay
# Format: functional, cell-based
# Conditions: not given
# Outline: as §1
row,SMILES,IC50 [µM]
1,CCn1c2cc(OCC(C)C)ccc2c2ccnc(C)c21,21.9
2,CCn1c2cc(OCCCc3ccccc3)ccc2c2ccnc(C)c21,13.5

# System: 786-0
# Assay: Cytotoxicity against human 786-0 cells by MTT assay
# Format: functional, cell-based
# Conditions: not given
# Outline: as §1
row,SMILES,IC50 [nM]
1,CCn1c2cc(OCc3c(F)c(F)c(F)c(F)c3F)ccc2c2cc[n+](Cc3ccccc3)c(C)c21.[Br-],2900
2,CCCCOc1ccc2c3cc[n+](Cc4ccccc4)c(C)c3n(CC(C)C)c2c1,2400
3,CCCCCCCCOc1ccc2c3cc[n+](Cc4ccccc4)c(C)c3n(CCCc3ccccc3)c2c1,< 1500
4,CCn1c2cc(OCC(C)C)ccc2c2ccnc(C)c21,24300
5,CCn1c2cc(OCCCc3ccccc3)ccc2c2ccnc(C)c21,13200

# System: KB
# Assay: Cytotoxicity against human KB cells by MTT assay
# Format: functional, cell-based
# Conditions: not given
# Outline: as §1
row,SMILES,IC50 [µM]
1,CCn1c2cc(OCc3c(F)c(F)c(F)c(F)c3F)ccc2c2cc[n+](Cc3ccccc3)c(C)c21.[Br-],13.8
2,CCCCOc1ccc2c3cc[n+](Cc4ccccc4)c(C)c3n(CC(C)C)c2c1,6
3,CCCCCCCCOc1ccc2c3cc[n+](Cc4ccccc4)c(C)c3n(CCCc3ccccc3)c2c1,< 1.5
4,CCn1c2cc(OCC(C)C)ccc2c2ccnc(C)c21,20.3
5,CCn1c2cc(OCCCc3ccccc3)ccc2c2ccnc(C)c21,22.6

# System: SCaBER
# Assay: Cytotoxicity against human SCaBER cells by MTT assay
# Format: functional, cell-based
# Conditions: not given
# Outline: as §1
row,SMILES,IC50 [µM]
1,CCn1c2cc(OCc3c(F)c(F)c(F)c(F)c3F)ccc2c2cc[n+](Cc3ccccc3)c(C)c21.[Br-],6.8
2,CCCCOc1ccc2c3cc[n+](Cc4ccccc4)c(C)c3n(CC(C)C)c2c1,9.7
3,CCCCCCCCOc1ccc2c3cc[n+](Cc4ccccc4)c(C)c3n(CCCc3ccccc3)c2c1,6.1
4,CCn1c2cc(OCC(C)C)ccc2c2ccnc(C)c21,16.4
5,CCn1c2cc(OCCCc3ccccc3)ccc2c2ccnc(C)c21,6.5

# System: HeLa
# Assay: Cytotoxicity against human HeLa cells by MTT assay
# Format: functional, cell-based
# Conditions: not given
# Outline: as §1
row,SMILES,IC50 [µM]
1,CCn1c2cc(OCC(C)C)ccc2c2ccnc(C)c21,23.3
2,CCn1c2cc(OCCCc3ccccc3)ccc2c2ccnc(C)c21,30.2

# System: OS-RC-2
# Assay: Cytotoxicity against human OS-RC2 cells by MTT assay
# Format: functional, cell-based
# Conditions: not given
# Outline: as §1
row,SMILES,IC50 [µM]
1,CCn1c2cc(OCc3c(F)c(F)c(F)c(F)c3F)ccc2c2cc[n+](Cc3ccccc3)c(C)c21.[Br-],1.8
2,CCCCOc1ccc2c3cc[n+](Cc4ccccc4)c(C)c3n(CC(C)C)c2c1,5.8
3,CCCCCCCCOc1ccc2c3cc[n+](Cc4ccccc4)c(C)c3n(CCCc3ccccc3)c2c1,1.7
4,CCn1c2cc(OCC(C)C)ccc2c2ccnc(C)c21,32

# System: not listed separately
# Assay: Acute toxicity in ip dosed C57BL/6 mouse measured up to 14 days
# Format: organism-based
# Conditions: in vivo
# Outline: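 Healthy C57BL/6 mice (9–12 weeks, 18–22 g), fasted overnight, 10 per group (5 male, 5 female). Single i.p. dose, 1.0 to 500 mg/kg in 0.5% CMC-Na. Watched continuously for 2 h, intermittently over 24 h, then occasionally to day 14 for behaviour, deaths and delayed effects. Heart, liver and kidneys inspected at necropsy. LD50 derived graphically.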
row,SMILES,LD50 at 336 h [mg/kg]
1,CCn1c2cc(OCc3c(F)c(F)c(F)c(F)c3F)ccc2c2cc[n+](Cc3ccccc3)c(C)c21.[Br-],12.5
2,CCn1c2cc(OCC(C)C)ccc2c2ccnc(C)c21,200
3,CCn1c2cc(OCCCc3ccccc3)ccc2c2ccnc(C)c21,200

# System: not listed separately
# Assay: Cytotoxicity against human Blu-87 cells by MTT assay
# Format: functional, cell-based
# Conditions: not given
# Outline: as §1
row,SMILES,IC50 [µM]
1,CCn1c2cc(OCc3c(F)c(F)c(F)c(F)c3F)ccc2c2cc[n+](Cc3ccccc3)c(C)c21.[Br-],17.7
2,CCCCOc1ccc2c3cc[n+](Cc4ccccc4)c(C)c3n(CC(C)C)c2c1,8.9
3,CCCCCCCCOc1ccc2c3cc[n+](Cc4ccccc4)c(C)c3n(CCCc3ccccc3)c2c1,1.9
4,CCn1c2cc(OCC(C)C)ccc2c2ccnc(C)c21,14.2
5,CCn1c2cc(OCCCc3ccccc3)ccc2c2ccnc(C)c21,16.7

# System: U-251
# Assay: Cytotoxicity against human U251 cells by MTT assay
# Format: functional, cell-based
# Conditions: not given
# Outline: as §1
row,SMILES,IC50 [µM]
1,CCn1c2cc(OCc3c(F)c(F)c(F)c(F)c3F)ccc2c2cc[n+](Cc3ccccc3)c(C)c21.[Br-],6.6
2,CCCCOc1ccc2c3cc[n+](Cc4ccccc4)c(C)c3n(CC(C)C)c2c1,1.8
3,CCCCCCCCOc1ccc2c3cc[n+](Cc4ccccc4)c(C)c3n(CCCc3ccccc3)c2c1,2.9
4,CCn1c2cc(OCC(C)C)ccc2c2ccnc(C)c21,44.6
5,CCn1c2cc(OCCCc3ccccc3)ccc2c2ccnc(C)c21,28

# System: CWR22R
# Assay: Cytotoxicity against human 22Rv1 cells by MTT assay
# Format: functional, cell-based
# Conditions: not given
# Outline: as §1
row,SMILES,IC50 [nM]
1,CCn1c2cc(OCc3c(F)c(F)c(F)c(F)c3F)ccc2c2cc[n+](Cc3ccccc3)c(C)c21.[Br-],< 1400
2,CCCCOc1ccc2c3cc[n+](Cc4ccccc4)c(C)c3n(CC(C)C)c2c1,< 1600
3,CCCCCCCCOc1ccc2c3cc[n+](Cc4ccccc4)c(C)c3n(CCCc3ccccc3)c2c1,< 1500

# System: 769-P
# Assay: Cytotoxicity against human 769-P cells by MTT assay
# Format: functional, cell-based
# Conditions: not given
# Outline: as §1
row,SMILES,IC50 [µM]
1,CCn1c2cc(OCc3c(F)c(F)c(F)c(F)c3F)ccc2c2cc[n+](Cc3ccccc3)c(C)c21.[Br-],13
2,CCCCOc1ccc2c3cc[n+](Cc4ccccc4)c(C)c3n(CC(C)C)c2c1,2.3
3,CCCCCCCCOc1ccc2c3cc[n+](Cc4ccccc4)c(C)c3n(CCCc3ccccc3)c2c1,1.8
4,CCn1c2cc(OCC(C)C)ccc2c2ccnc(C)c21,27
5,CCn1c2cc(OCCCc3ccccc3)ccc2c2ccnc(C)c21,22.6

# System: HepG2
# Assay: Cytotoxicity against human HepG2 cells by MTT assay
# Format: functional, cell-based
# Conditions: not given
# Outline: as §1
row,SMILES,IC50 [µM]
1,CCn1c2cc(OCC(C)C)ccc2c2ccnc(C)c21,20.8
2,CCn1c2cc(OCCCc3ccccc3)ccc2c2ccnc(C)c21,11.4

# System: BGC-823
# Assay: Cytotoxicity against human BGC823 cells by MTT assay
# Format: functional, cell-based
# Conditions: not given
# Outline: as §1
row,SMILES,IC50 [µM]
1,CCn1c2cc(OCC(C)C)ccc2c2ccnc(C)c21,29.8
2,CCn1c2cc(OCCCc3ccccc3)ccc2c2ccnc(C)c21,11.9

# System: not listed separately
# Assay: Antitumor activity against mouse Sarcoma 180 cells xenografted in mouse assessed as tumor inhibition at 2.5 mg/kg, ip qd for 7 days measured every 3 days for 21 days
# Format: functional
# Conditions: Sarcoma-180, ip, route intraperitoneal
row,SMILES,inhibition in vivo at 2.5 mg/kg [%]
1,CCn1c2cc(OCc3c(F)c(F)c(F)c(F)c3F)ccc2c2cc[n+](Cc3ccccc3)c(C)c21.[Br-],36.9

# System: A549
# Assay: Cytotoxicity against human A549 cells by MTT assay
# Format: functional, cell-based
# Conditions: not given
# Outline: as §1
row,SMILES,IC50 [nM]
1,CCn1c2cc(OCc3c(F)c(F)c(F)c(F)c3F)ccc2c2cc[n+](Cc3ccccc3)c(C)c21.[Br-],1800
2,CCCCOc1ccc2c3cc[n+](Cc4ccccc4)c(C)c3n(CC(C)C)c2c1,2200
3,CCCCCCCCOc1ccc2c3cc[n+](Cc4ccccc4)c(C)c3n(CCCc3ccccc3)c2c1,1600
4,CCn1c2cc(OCC(C)C)ccc2c2ccnc(C)c21,30300
5,CCn1c2cc(OCCCc3ccccc3)ccc2c2ccnc(C)c21,22600

# System: Lewis lung carcinoma cell line
# Assay: Antitumor activity against mouse LLC cells xenografted in mouse assessed as tumor inhibition at 2.5 mg/kg, ip qd for 7 days measured every 3 days for 21 days
# Format: functional
# Conditions: route intraperitoneal
row,SMILES,inhibition in vivo at 2.5 mg/kg [%]
1,CCn1c2cc(OCc3c(F)c(F)c(F)c(F)c3F)ccc2c2cc[n+](Cc3ccccc3)c(C)c21.[Br-],23.7

# — ChEMBL document CHEMBL2311271 (Eur J Med Chem, 2013)
